High-throughput results from PubChem.
Hits are enriched below; roughly 1.9% of the tested compounds scored in any of these assays.
MBD2 inh = inhibitors of MBD2 binding to methylated DNA, primary screen, biochemical, TR-FRET, DNA-binding domain, human | 370,000 compounds, 0.31% hits | AID 686964, 2013 | inhibition, % at 4.4 µM | Methyl-CpG-binding domain protein 2 (Homo sapiens), Q9UBB5 | MBD2 binding to methylated oligonucleotide; in the data active means inhibition above about 13%
UHRF1 binding = UHRF1 methylated DNA binding inhibitors, primary screen, counter-screen for MBD2 inhibitor project, biochemical, TR-FRET, human UHRF1, single concentration; UHRF1 binding to methylated oligo; inhibition, % at 4.4 µM; 370,000 compounds, 0.75% hits; in the data active means inhibition above about 21%;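 further: UHRF1 SRA domain binding a hemimethylated CpG hairpin DNA probe; 0% = median of test compound wells and 100% = reference inhibitor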
LEDGF integ inh = blockers of LEDGF/p75-dependent integrase strand transfer – biochemical, TR-FRET, high throughput, primary screen; HIV-1 integrase (with human LEDGF/p75); 370,000 compounds, 0.64% hits; TR-FRET IN-LEDGF/p75 DNA integration, Eu/Cy5; AID 743269, 2014; inhibition, % at 3.7 µM;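 active means inhibition above the screen-wide mean plus 3 SD, cut at about 13% in these data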;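 further: signal is the Cy5 over europium emission ratio at 671 and 618 nm; 0% = plate median of compound wells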
TDP2 inh = human TDP2 enzyme inhibitors, primary screen, biochemical, epi absorbance, recombinant enzyme; Tyrosyl-DNA phosphodiesterase 2 (Homo sapiens), O95551; T5PNP hydrolysis, p-nitrophenol absorbance 415 nm; inhibition, % at 12.8 µM; 370,000 compounds, 0.34% hits;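 active means inhibition above the mean of all tested compounds plus 3 SD, set per campaign, cut at about 25% in these data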;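 further: 0% = DMSO with enzyme and 100% = buffer with substrate but no TDP2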
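Assay system: Recombinant human TDP2 | Quantity: 120 nM TDP2 per well | Incubation: 2 h at 37 °C | Signal: Epi absorbance | Evaluation: Percent inhibition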
Rin1-Abl PPI inh = inhibitors of Rin1-Abl protein binding, primary screen, biochemical, TR-FRET | Tyrosine-protein kinase ABL1 (Homo sapiens) + Ras and Rab interactor 1 (Homo sapiens), … | inhibition, % at 7.35 µM | 360,000 compounds, 0.4% hits; in the data active means inhibition above about 5%, passing the limit was not always enough
TDP2 inh conf = human TDP2 enzyme inhibitors, retest, confirmation, biochemical, epi absorbance, recombinant enzyme; shares compounds with TDP2 inh; 1,100 compounds, 22% hits; absorbance read-out; inhibition, % at 12.8 µM; in the data active means inhibition above about 25%;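 further: 0% = vehicle with enzyme and 100% = no enzyme buffer only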
Active calls of the source: *; nt = no result given.

SMILES | MBD2 inh | UHRF1 binding | LEDGF integ inh | TDP2 inh | Rin1-Abl PPI inh | TDP2 inh conf
Cc1ccc(OCCN2CCCC2)cc1 | -6 | -4 | 0 | 25* | 0 | 11
O=[N+]([O-])c1ccc(S(=O)(=O)NCC2COc3ccccc3O2)cc1 (configuration not stated) | -6 | 3 | 7 | 25* | 1 | -1
COC(=O)[C@]12C[C@H](CC(=O)NCCCN3CCCC3=O)C(=O)N(Cc3ccc(Cl)cc3Cl)C1=C[C@H](C(C)(C)C)O[C@@H]2C | -1 | -1 | -3 | -7 | nt | nt
Oc1ccc(N=Nc2c(O)ccc3ccccc23)cc1 | -5 | -1 | -1 | -12 | -2 | nt
CCn1ccnc1CNC(=O)c1ccc(OC2CCN(C(=O)COC)CC2)cc1 | 3 | -2 | 3 | 27* | 3 | -5
CC(=O)Nc1ccc(/C=C2\CCc3ccccc3C2=O)cc1 | -1 | -1 | -2 | 26* | -1 | -9
O=C(C1CC1)n1ccc2ccc(-c3ccc4ccn(Cc5ccccc5)c4c3)cc21 | 5 | 1 | -2 | -1 | nt | nt
CCOC(=O)C1CCN(C(=O)C(C)(C)NC(=O)Nc2ccc(C(F)(F)F)cc2Cl)CC1 | 2 | 1 | 5 | -3 | nt | nt
COc1cc(C(=S)N2CCCCC2)ccc1OCC(=O)Nc1ccc(F)cc1 | 3 | -1 | 2 | 51* | -3 | -4
O=C(CN1C(=O)S/C(=C\c2ccc(F)cc2)C1=O)Nc1cccc(S(=O)(=O)NCc2ccco2)c1 | -3 | -3 | -2 | 27* | 0 | 0
Cc1cnc(NC(=O)[C@H](C)N2C(=O)C3CCCCC3C2=O)s1 (some centres not stated) | 3 | 1 | -2 | 6 | 2 | nt
O=C(CSc1nnc(NC(=O)c2c(F)cccc2F)s1)NC1CCCC1 | 1 | 0 | 2 | 22 | 1 | nt
CCOc1cccc(C(c2c(C)n(C)n(-c3ccccc3)c2=O)c2c(C)n(C)n(-c3ccccc3)c2=O)c1OC | 4 | -1 | -2 | 3 | 3 | nt
O=C(NC1CCCC1)C(c1ccc(N2CCOCC2)cc1)N(Cc1ccccc1)C(=O)c1ccco1 (configuration not stated) | -4 | 0 | -1 | 32* | -2 | -7
Cc1[nH][nH]c(=O)c1C(c1ccc(-c2ccc(F)cc2)o1)c1c(C)[nH][nH]c1=O | -6 | 13 | 25* | 60* | 3 | 20
CCc1ccccc1OCC(=O)Nc1cccc(S(=O)(=O)NCc2ccco2)c1 | -3 | 0 | -2 | -5 | -2 | nt
C[C@@H]1CN([C@@H](C)CO)C(=O)c2cc(Br)cnc2O[C@H]1CN(C)C(=O)CCN1CCCCC1 | -1 | -2 | 1 | 11 | -2 | nt
O=S1(=O)c2ccc(Br)cc2OC[C@@H](c2ccccc2)N1Cc1cn(CCC2OCCO2)nn1 | -1 | 0 | -2 | -4 | nt | nt
O=S(=O)(c1cccs1)N1CCN(c2ccccc2Cl)CC1 | 4 | -1 | 6 | -5 | 5 | nt
CCOC(=O)c1c(C)[nH]c(C)c1C(=O)CSc1nc2ccccc2c(=O)n1-c1ccc(F)cc1 | 1 | 0 | -1 | 0 | 2 | nt
COc1ccc(CNC(=O)CCCNC(=O)c2ccc(Cl)cc2)cc1OC | 1 | 4 | -5 | 33* | 2 | 0
CC(=O)Nc1ccc(NCN2C(=O)C3C4CCC(C4)C3C2=O)cc1 (configuration not stated) | 7 | 29* | 12 | 32* | 0 | 8
COc1cc(O)c(NC(C)=O)c2nonc12 | -1 | 8 | 8 | 48* | 3 | 24
O=C(O)c1ccc(-n2nnc3ccccc32)c([N+](=O)[O-])c1 | 1 | -4 | 2 | 1 | 3 | nt
CN(C)c1ccc(/C=C/C(=O)c2ccccc2)cc1[N+](=O)[O-] | -4 | -5 | 1 | -10 | -4 | nt
